The record followed here is article PMC8542566 (Cell chemical biology, 2021).

The subject of one test is TgPPT1. Briefly: Inhibition of recombinant TgPPT1, turnover of 4MU-octanoate. It is filed as biochemical, Toxoplasma gondii. To be noted: recombinant enzyme, 4MU-octanoate substrate; result in words. In outline: (§1)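 Purified full-length N-terminal His6 enzyme from E. coli, 50 nM final, with 10 μM test compound in 20 mM HEPES, 150 mM NaCl, 10 mM CHAPS, pH 7.4, at 37°C. 4MU-octanoate hydrolysis followed by fluorescence. Initial rates taken from a linear fit, in triplicate, normalized to DMSO control and expressed as percent inhibition.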

For another test, the system named is TgASH2. Briefly: Inhibition of recombinant TgASH2, turnover of 4MU-octanoate. The test is classed as biochemical, Toxoplasma gondii. The note with it: recombinant enzyme, 4MU-octanoate substrate; result in words. The gist of the method:
as §1

Another test concerns TgASH3. The experiment in a line: Inhibition of recombinant TgASH3, turnover of 4MU-octanoate. The test is classed as biochemical, Toxoplasma gondii. To be noted: recombinant enzyme, 4MU-octanoate substrate; result in words. The gist of the method: as §1
The test system of another test is TgASH4. Briefly: Gel-based competitive FP-TAMRA labeling of recombinant TgASH4. To be noted: recombinant enzyme, gel-based FP-TAMRA competition; result in words. It is filed as binding, Toxoplasma gondii. The gist of the method: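 Full-length N-terminal His6 enzyme, expressed in E. coli BL21-CodonPlus(DE3)-RIL (0.5 mM IPTG, 16 h, 19°C) and purified. 300 ng enzyme pre-incubated with DMSO or test compound (10 μM) for 30 min on ice, then labeled with FP-TAMRA for 30 min at 37°C. Quenched in reducing SDS buffer, resolved by SDS-PAGE, fluorescence-scanned (532 nm laser, 610 nm filter). Residual labeling expressed as percent inhibition versus DMSO.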

The test system of test [1] is T. gondii tachyzoites in HFFs. The experiment in a line: Rosette formation assay. The test is classed as cell-based, Toxoplasma gondii. The note with it: 10 μM dose, wild-type parasites in HFFs, 24 h. The gist of the method:
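Freshly egressed wild-type tachyzoites pre-treated with DMSO or 10 μM test compound were grown 24 h on confluent HFF coverslips (DMEM, 10% serum complex, 37°C, 5% CO2). Cells were PFA-fixed, Triton-permeabilized, BSA-blocked, stained with anti-Toxo-FITC (1:1000, overnight, 4°C), DAPI-mounted and imaged by confocal microscopy.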

On to `O=C(O)c1cccc(NC(=S)Nc2ccc3c(Cl)c(OCCBr)oc(=O)c3c2)c1` [JCP342], for which, in the test on TgPPT1, the “inhibitory activity against recombinant TgPPT1” value is listed as “significant inhibitory activity”.
As for `O=c1oc(OCCBr)c(Cl)c2ccc(NC(=S)Nc3ccccc3)cc12` [JCP343], in the test with TgPPT1, the “inhibitory activity against recombinant TgPPT1” value is given as “virtually no activity”. In addition, the “inhibition of TgASH2” value with TgASH2 was “potent inhibitors”. Further, in the test with TgASH3, the “inhibition of TgASH3” value is “potent inhibitors”. Moreover, in the test on TgASH4, the “inhibition of TgASH4” value is recorded as “potent inhibitors”.
As for `CCCCCCCCCCC[C@@H](C[C@@H]1OC(=O)[C@H]1CCCCCC)OC(=O)[C@H](CC(C)C)NC=O` [Orlistat], in test [1], the “rosette formation inside the host cell” value was “disordered rosettes”.
